Data published in paper PMC9362842 (Bioconjugate chemistry, 2022).
Read-outs that look alike come from different tables or passages of the source. Marks after values point to notes of the source that are not given here. Blank lines part the entries; values can stand above or below the compound they belong to.

Assays:
[1] = Hydrolytic stability of the -NCS group in pH 9.1 NaHCO3 buffer; format: physicochemical
[2] = format: physicochemical; conditions: pH 7.4, 25 °C, I = 0.1 M KCl; for pLa (−log [M]free): [M]total = 10^−6 M, [L]total = 10^−5 M
In short: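 Protonation constants of the free chelator are first determined by pH potentiometric titration (25 °C, 0.1 M KCl ionic strength), then La³⁺ stability constants (log KLaL) by the same method, all in triplicate. The fifth and sixth protonation constants are not determined over the pH ranges used. Conditional constants and pLa at pH 7.4 are calculated from the protonation and stability constants.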

[3] = cited from earlier work
[4] = cited from earlier work; remark: listed apart in the source
GPC3 = GPC3 (Homo sapiens, UniProt P51654); assay: Bio-layer interferometry; format: binding; conditions: BLI, immobilized GPC3 antigen, global fit
HepG2 (GPC3+) xenografts = format: in vivo, athymic nude mice; conditions: 100 nCi

Compound: O=C(O)c1cccc(CN2CCOCCOCCN(Cc3cc(N=C=S)cc(C(=O)O)n3)CCOCCOCC2)n1 [H2macropa-NCS]
t1/2 of -NCS hydrolysis to the amine ([1]; buffer, pH 9.1): 1.25 h
time to complete hydrolysis to the amine ([1]; pH 9.1 NaHCO3 buffer, room temperature): approximately 5 h

Compound: GC33-BZM: H2BZmacropa-NCS conjugate of the antibody GC33
Kd (GPC3): 0.19 nM

Compound: GC33: glypican-3 (GPC3)-targeting antibody codrituzumab
Kd (GPC3): 0.042 nM

Compound: [^225Ac]Ac-GC33-BZM: ^225Ac-labeled GC33-BZM antibody radioconjugate
tumor uptake compared with ^225Ac[Ac]-GC33-M (HepG2 (GPC3+) xenografts; 48 and 96 h): effectively indistinguishable
tumor uptake (HepG2 (GPC3+) xenografts; 48 and 96 h post-injection): clear, specific tumor uptake

Further lines, with some results ahead:

pLa (−log [M]free) [2]: 15.58
log K´La (conditional stability constant) [2]: 14.63
Compound: O=C(O)c1cccc(CN2CCOCCOCCN(Cc3cccc(C(=O)O)n3)CCOCCOCC2)n1 [H2macropa]
log K1 (protonation constant) ([3]; 0.1 M KCl): 7.41(1)^c
log K2 (protonation constant) ([3]; 0.1 M KCl): 6.85(1)^c
log K3 (protonation constant) ([3]; 0.1 M KCl): 3.32(1)^c
log K4 (protonation constant) ([3]; 0.1 M KCl): 2.36(1)^c
log K5 (protonation constant) ([3]; 0.1 M KCl): 1.69(1)^c
log KLaHL ([4]; 0.1 M KCl): 2.28(3) ^ c

pLa (−log [M]free) [2]: 16.62
log K´La (conditional stability constant) [2]: 15.67
Compound: O=C(O)CN1CCN(CC(=O)O)CCN(CC(=O)O)CCN(CC(=O)O)CC1 [H4DOTA, tetraazacyclododecane-1,4,7,10-tetraacetic acid]
log K1 (protonation constant) ([3]; 0.1 M KCl): 11.14^d
log K2 (protonation constant) ([3]; 0.1 M KCl): 9.69^d
log K3 (protonation constant) ([3]; 0.1 M KCl): 4.84^d
log K4 (protonation constant) ([3]; 0.1 M KCl): 3.95^d
log KLaHL ([4]; 0.1 M KCl): 2.5(2) ^ d
log KLaL (La^3+ stability constant) ([4]; 0.1 M KCl): 21.7(1) ^ d

pLa (−log [M]free) [2]: 13.62
log K´La (conditional stability constant) [2]: 12.67
Compound: O=C(O)CN(CCN(CC(=O)O)CC(=O)O)CC(=O)O [H4EDTA, ethylenediamine tetraacetic acid]
log K1 (protonation constant) ([3]; 0.1 M): 10.17^e
log K2 (protonation constant) ([3]; 0.1 M): 6.11^e
log K3 (protonation constant) ([3]; 0.1 M): 2.68^e
log K4 (protonation constant) ([3]; 0.1 M): 2.00^e
log K5 (protonation constant) ([3]; 0.1 M): 1.5^e
log KLaHL ([4]; 0.1 M): 2.24 ^ e
log KLaL (La^3+ stability constant) ([4]; 0.1 M): 15.46 ^ e

pLa (−log [M]free) [2]: 16.22
log K´La (conditional stability constant) [2]: 15.27
Compound: O=C(O)CN(CCN(CC(=O)O)CC(=O)O)CCN(CC(=O)O)CC(=O)O [H5DTPA, diethylenetriamine pentaacetic acid]
log K1 (protonation constant) ([3]; 0.1 M): 10.45^e
log K2 (protonation constant) ([3]; 0.1 M): 8.53^e
log K3 (protonation constant) ([3]; 0.1 M): 4.28^e
log K4 (protonation constant) ([3]; 0.1 M): 2.65^e
log K5 (protonation constant) ([3]; 0.1 M): 1.82^e
log KLaL (La^3+ stability constant) ([4]; 0.1 M): 19.48 ^ e
